Yeast superoxide: yeast age-related superoxide inhibition as caloric restriction mimetic | AID 2690 | 330,000 compounds, 0.18% hits | S. cerevisiae aged cells, superoxide DHE fluorescence; stronger effect = lower value | superoxide response (% of plate mean), % at 10 µM;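 active = superoxide response under a set limit, about three screen SD below normal, cut at about 65% in these data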;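 also: yeast aged for seven days with compound at 30 °C before DHE staining; 100% = average MFI of all compound-treated wells on the plate with controls excluded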
VIM-2 inh: inhibitors of Pseudomonas aeruginosa VIM-2 metallo-beta-lactamase. inhibition, % at 5.6 µM. purified VIM-2, nitrocefin hydrolysis, epi-absorbance fluorescence. 290,000 compounds, 0.89% hits. AID 1527;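 active = inhibition above the mean of all tested compounds plus 3 SD, cutoff set per screening run, cut at about 7.5% in these data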;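 also: red hydrolysis product quenches plate fluorescence so inhibitors raise well fluorescence; 0% = enzyme with DMSO and 100% = DMSO without enzyme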
IMP-1 inhibitor: inhibitors of Pseudomonas aeruginosa IMP-1 metallo-beta-lactamase; purified IMP-1, nitrocefin hydrolysis, epi-absorbance fluorescence; inhibition, % at 5.6 µM; 290,000 compounds, 0.45% hits; AID 1556;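 active = inhibition above the mean plus 3 SD of all compounds in the same screening run, cut at about 4.5% in these data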;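 also: 0% = IMP-1 with DMSO and 100% = DMSO wells lacking enzyme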
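Assay system: purified recombinant IMP-1 beta-lactamase. Input: IMP-1 0.2 nM before substrate addition. Buffer or medium: Zinc- and detergent-supplemented HEPES buffer, pH 7.1. Schedule: 25 °C, 15 min preincubation, 25 min reaction. Signal: Epi-absorbance fluorescence, 480 nm excitation, 530 nm emission. Evaluation: percent inhibition from optical density relative to buffer-blank wells.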
PHOSPHO1 inh: blocks human PHOSPHO1 phosphatase activity; inhibition, % at 13.3 µM; recombinant PHOSPHO1, absorbance phosphatase assay; 290,000 compounds, 1.1% hits; Q8TCT1; in the data active = inhibition above about 60%
Target sequence (Q8TCT1 whole entry, looked up): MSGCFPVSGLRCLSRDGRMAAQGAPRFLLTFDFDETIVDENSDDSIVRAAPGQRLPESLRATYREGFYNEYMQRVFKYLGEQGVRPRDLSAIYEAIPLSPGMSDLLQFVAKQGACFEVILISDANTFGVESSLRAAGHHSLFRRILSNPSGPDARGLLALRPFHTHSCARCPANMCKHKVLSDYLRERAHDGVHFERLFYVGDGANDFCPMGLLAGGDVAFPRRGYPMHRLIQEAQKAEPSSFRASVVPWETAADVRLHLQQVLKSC
PvdQ inh: blocks Pseudomonas aeruginosa PvdQ acylase activity | purified PvdQ acylase, fluorescence plate reader | inhibition, % at 10 µM | 340,000 compounds, 0.063% hits | AID 488965; in the data active = inhibition above about 30%, passing the limit was not always enough;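 also: 0% = vehicle neutral wells and 100% = reference inhibitor wells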
* = called active by the depositor; x = not tested or not shown. Most compounds without a hit are left out; they make up all but 2.2% or so of the library.

SMILES	Yeast superoxide	VIM-2 inh	IMP-1 inhibitor	PHOSPHO1 inh	PvdQ inh
CCc1cccc(CC)c1NC(=O)COC(=O)c1ccccc1-c1nc2ccccc2s1	86.8	-2.2	-0.6	177.7*	-19.8
C=CCn1c(-c2ccccc2OC)n[nH]c1=S	94.4	9.8*	-1.8	10.8	-11.4
CN(Cc1c(O)ccc2c1oc(=O)c1ccccc12)C1CCCCC1	96.2	8.7*	1.1	-17.5	7.9
COc1ccccc1C(=O)Nc1c2c(nn1-c1ccc(Cl)cc1)CS(=O)(=O)C2	109.8	5.7	10.5*	32.7	-15.1
O=C(Nc1cccc2cccnc12)c1ccccc1Cl	104.8	x	x	x	x
COC(=O)C[C@H]1C=C[C@@H](C(C(=O)OC)C(=O)OC)CN1C(C)=O	x	x	x	x	-12.7
CCCCN(C)C1=Nc2cccc3cccc1c23	105.0	-1.1	-0.9	62.9*	-6.9
Cc1cccc(NC(=S)NNC(=S)NCc2ccccc2)c1	108.7	-3.9	4.3	77.5*	-7.5
CC(C)CN(C(=O)C1CCCO1)c1c(N)n(CC(C)C)c(=O)[nH]c1=O (stereo not drawn)	x	x	x	x	-18.0
COc1ccc(S(=O)(=O)Nc2cccc(S(=O)(=O)N3CCCC3)c2)cc1OC	90.3	x	x	x	6.3
NCC(O)CN(c1ccccc1)c1ccccc1 (stereo not drawn)	87.4	-3.5	0.1	53.2	6.2
Cc1nn(CC(=O)Nc2cccnc2)c(=O)c2ccccc12	85.0	-0.8	-1.6	63.2*	0.7
O=Cc1sc(N2CCOCC2)nc1-c1ccccc1	148.0	-2.8	-3.0	5.8	x
CN(C)C(CNC(=O)CCCN1C(=O)c2cccc3cccc(c23)C1=O)c1ccccc1 (stereo not drawn)	101.1	9.2*	-4.4	18.7	-17.5
O=C1CCCN1CCCN=c1c([N+](=O)[O-])nn(-c2ccc(Cl)cc2)n1O	x	-3.4	-2.5	-4.5	3.2
CCN(CC)CCCNc1nc(-n2nc(C)cc2C)nc2sc3c(c12)CC(C)(C)OC3	105.5	3.8	-4.1	6.2	-7.9
CN(C)c1ccc(N=c2sc3ccccc3n2C)cc1	90.2	1.3	-4.9	94.5*	-3.6
C=CCC1(CC=C)CCCN1C(=O)c1cc(COc2cccc(C(F)(F)F)c2)on1	104.0	-1.0	-5.5	61.0*	13.1
COCCNc1nc2nonc2nc1NC(C)c1ccccc1Cl (stereo not drawn)	100.5	-3.1	-2.6	60.1*	-4.1
COc1ccc(CC(=O)OCc2cc3ccccc3[nH]c2=O)cc1	107.5	-1.6	-0.4	-0.3	-12.1
CC1(C)Cc2c(sc3c2c2ncnn2c2nnc(SCC(=O)NCc4ccco4)n32)CO1	101.7	-2.9	-1.2	20.9	-11.9
NC(=O)c1cc(C(=O)c2ccc(Cl)cc2Cl)c[nH]1	93.7	0.5	-0.5	64.3*	4.9
COc1ccc(C(=O)NCC(=O)OCC(=O)Nc2ncc(Cl)cc2Cl)cc1[N+](=O)[O-]	99.1	x	x	x	-13.9
COc1ccccc1-n1c(CNC(=O)c2cccc([N+](=O)[O-])c2C)n[nH]c1=S	101.5	-0.9	-2.3	-2.7	-4.2
CCc1nnc(NC(=O)COC(=O)CN2C(=O)c3ccccc3C2=O)s1	94.7	-1.5	-0.1	40.5	-10.1
SMILES	Yeast superoxide	VIM-2 inh	IMP-1 inhibitor	PHOSPHO1 inh	PvdQ inh
COc1ccccc1C(=O)NC(C)c1ccc(-n2ccnc2)cc1 (stereo not drawn)	88.7	0.5	-5.7	31.8	9.6
CCOC(=O)c1cnc(-n2nc(C)cc2C)nc1Nc1ccc(OC)cc1	101.7	10.7*	-3.9	-15.0	0.5
CCCn1c(C)nc2c(c1=O)c1nc3ccccc3nc1n2CCC1=CCCCC1	93.4	8.3*	-1.7	68.9*	-0.6
COc1ccc(S(=O)(=O)N2CCOC2CNC(=O)C(=O)NCCCn2ccnc2)cc1OC (stereo not drawn)	90.5	-4.5	-1.1	-11.1	-15.2
CC(C)S(=O)(=O)N1CCCC(C(=O)c2cccc(Cl)c2)C1 (stereo not drawn)	86.6	1.0	39.5*	22.0	-9.2
CCN(CC)C(=O)COc1ccc2c3c(c(=O)oc2c1C)CCCC3	109.4	8.0*	-0.4	x	-1.2
COc1ccc(-c2cc(C(=O)Nc3ccc(C)c(C)c3)no2)cc1	99.0	-3.0	-3.9	60.6*	-13.4
CCn1c(C)c(C(=O)O)c2cc(OC)c3ccccc3c21	120.8	2.5	-0.1	32.6	-7.6
Cc1cc2oc(=O)cc(-c3cc4ccccc4o3)c2cc1O	132.6	1.2	6.0*	12.6	-7.7
CC1(C)C(C=C(Cl)Cl)C1C(=O)N/N=C/c1ccccc1F (stereo not drawn)	93.7	1.0	1.5	34.8	-3.8
O=C(NCCCn1ccnc1)C(=O)NCC1OCCN1S(=O)(=O)c1ccc(F)cc1 (stereo not drawn)	106.4	-1.9	10.3*	-6.1	3.5
COc1ccc(-c2cc(C(=O)Nc3ccc(Br)cc3)no2)cc1	99.9	0.1	20.2*	51.3	-9.8
Cc1cc(C(=O)CSc2nnc(Nc3ccccc3)s2)c(C)n1CC1CCCO1 (stereo not drawn)	100.4	-2.6	-3.2	89.5*	-10.7
COc1cc2[nH]c(=S)n(Cc3ccco3)c(=O)c2cc1OC	124.1	-4.5	-3.7	68.6*	4.0
Fc1ccc(Nc2c3c(nc4ccccc24)CCC3)cc1	107.5	-0.8	-6.1	28.3	-16.7
CCCn1c(N)c(C(=O)CSc2nnc(-c3cccs3)n2C2CC2)c(=O)[nH]c1=O	89.5	x	x	x	-3.3
N#CC1=C2SCN(Cc3ccco3)CN2C(=O)CC1c1ccc(Cl)cc1 (stereo not drawn)	101.6	-1.7	-1.0	75.6*	-2.5
COc1ccc(Nc2c3c(nc4ccccc24)CCC3)cc1	125.0	6.5	-3.4	19.9	8.2
S=c1[nH]nc(-c2ccco2)n1/N=C/c1ccc(Cl)c(Cl)c1	87.2	-2.3	-4.4	37.5	6.9
Cc1ccc(-c2c(C#N)c(N)nc3c2CCCC3)o1	89.2	7.7	-5.0	-7.9	-2.4
Cc1ccc2occ(/C=N/NC(=O)c3ccncc3)c(=O)c2c1	96.1	-4.0	6.4*	22.6	-10.1
Clc1ccccc1Nc1ncnc2c1nnn2Cc1ccccc1	109.0	-0.5	-1.4	-6.0	7.4
CC1(C)Cc2c(c(N3CCOCC3)nc3sc4c(=O)[nH]cnc4c23)CS1	113.4	-1.8	-1.9	108.2*	-10.7
C=CCNC(=O)c1ccc(-n2cccc2)cc1	91.1	-4.8	-3.1	11.2	-8.6
c1coc(Cn2c(SCc3nc4ccccc4[nH]3)nnc2-c2cnccn2)c1	96.7	-2.1	-4.3	90.1*	5.4
SMILES	Yeast superoxide	VIM-2 inh	IMP-1 inhibitor	PHOSPHO1 inh	PvdQ inh
C[C@H](CO)N1C[C@H](C)[C@@H](CN(C)S(=O)(=O)c2cccs2)Oc2c(NC(=O)CCC(F)(F)F)cccc2C1=O	82.2	x	x	x	15.4
COC(=O)c1cc(OC)c(OC)cc1NC(=O)CCc1ccc(C)o1	85.4	-5.8	-7.5	8.9	-6.2
CCOC(=O)/C(C#N)=C/c1ccc(SC)cc1	107.5	-2.0	-1.5	-10.0	44.8*
Cc1cccc(NC(=O)c2ccc3c(c2)C(=O)N(Cc2cccnc2)C3=O)c1C	94.8	-0.4	-2.6	42.6	-9.4
O=C(Nc1ncccn1)c1ccc(Cl)c([N+](=O)[O-])c1	114.8	-2.2	-5.5	8.5	3.4
CCc1ccc2[nH]c(=O)c(C(c3nnnn3CCOC)N3CCN(c4ccc(F)cc4)CC3)cc2c1 (stereo not drawn)	81.3	-3.5	-2.6	-12.9	-5.8
